# Test results as given in article PMC3279955 (ACS chemical neuroscience, 2012).
# What was measured:
# [1] = tested on: human SMA patient fibroblasts; details: commercially available GSK-3 inhibitors; cited from earlier work
# [2] = tested on: primary immature cortical neurons; test: Oxidative stress; assay type: cell-based
# How it was run: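 Primary cortical neurons were exposed to test compound (20 μM) with or without homocysteic acid (HCA, 5 mM), which depletes glutathione. Survival was read by MTT assay after 48 h and expressed as percent of the no-inhibitor control, mean ± SEM. Live/dead staining with calcein AM and ethidium homodimer was done in parallel.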
# [3] = tested on: GSK-3; test: GSK-3 inhibition in the presence of 10 µM ATP; assay type: biochemical; details: read-out: GSK-3 IC50; tested in the presence of 10 µM ATP
# [4] = tested on: Δ7 SMA KO mouse; test: Δ7 SMA KO mouse model: tube test; assay type: in vivo; details: 75 mg/kg once a day; postnatal day 6, 8, 10 and 12
# [5] = tested on: human SMA patient fibroblasts; test: SMN protein level in SMA patient fibroblasts by western blot; assay type: cell-based; details: 72 h
# How it was run: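 Fibroblasts from SMA patients were exposed to test compound (20, 25 or 30 μM) or DMSO vehicle for 72 h. SMN protein was assessed by Western blot and quantified from three separate experiments.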
# [6] = tested on: Δ7 SMA KO mouse; test: Δ7 SMA KO neonatal mouse model: survival, body weight, tolerability; assay type: in vivo
# [7] = tested on: Δ7 SMA KO mouse; test: Δ7 SMA KO mouse model: negative geotaxis test; assay type: in vivo; details: 75 mg/kg once a day
# [8] = target: PKCβ2 (Homo sapiens, UniProt P05771); test: Kinase inhibition assay; assay type: biochemical
# Sequence of PKCβ2 (P05771 1-673 isoform P05771-2): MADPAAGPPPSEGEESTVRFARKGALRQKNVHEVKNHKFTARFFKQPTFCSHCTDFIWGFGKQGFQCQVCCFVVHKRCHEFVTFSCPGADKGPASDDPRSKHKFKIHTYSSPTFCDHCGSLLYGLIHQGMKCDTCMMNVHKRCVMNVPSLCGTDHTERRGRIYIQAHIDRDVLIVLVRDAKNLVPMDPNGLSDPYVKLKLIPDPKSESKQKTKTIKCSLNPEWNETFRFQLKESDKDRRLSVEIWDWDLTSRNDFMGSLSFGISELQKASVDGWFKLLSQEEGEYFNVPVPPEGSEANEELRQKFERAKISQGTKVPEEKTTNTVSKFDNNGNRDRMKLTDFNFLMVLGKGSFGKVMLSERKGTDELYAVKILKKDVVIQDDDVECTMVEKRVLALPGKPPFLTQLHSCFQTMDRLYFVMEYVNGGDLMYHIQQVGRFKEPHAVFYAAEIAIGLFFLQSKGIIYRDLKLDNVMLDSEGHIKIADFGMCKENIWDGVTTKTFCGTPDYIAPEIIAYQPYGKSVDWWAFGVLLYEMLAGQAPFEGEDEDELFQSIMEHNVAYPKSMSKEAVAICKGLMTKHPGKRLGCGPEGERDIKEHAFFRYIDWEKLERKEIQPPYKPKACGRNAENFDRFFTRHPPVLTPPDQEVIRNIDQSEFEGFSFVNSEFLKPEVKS
molecule,measurement,setting,value
"COc1ccc(CNC(=O)Nc2ncc([N+](=O)[O-])s2)cc1 [AR-A014418, reference compound]",elevation of SMN levels in vitro,[1],shown to elevate SMN levels in vitro
same,protection in the HCA oxidative stress model,"[2]; HCA 5 mM, MTT assay",provided some protection
"Cn1cc(C2=C(c3coc4ccccc34)C(=O)NC2=O)c2cc(Br)ccc21 [BIP-135, 3-(5-bromo-1-methyl-1H-indol-3-yl)-4-(benzofuran-3-yl)pyrrole-2,5-dione]",IC50,[3],[…]
same,"tube test parameters (time hanging, number of pulls, hind-limb strength score, tube test score)",[4],no significant treatment effect
same,protection of HCA-treated cortical neurons (survival),"[2]; 20 µM, HCA 5 mM, MTT assay, HCA alone approximately 25 percent survival",about 80%
same,protection in the HCA oxidative stress model,"[2]; HCA 5 mM, MTT assay",able to protect at a lower concentration
same,toxicity to neurons exposed to compound alone,[2]; absence of HCA,No significant toxicity
same,increase in SMN levels compared to vehicle treated cells,"[5]; 25 µM, western blot",7 fold
same,toxicity in SMA patient fibroblasts (bell-shaped dose-response),[5]; higher concentrations,some toxicity at higher concentrations
same,tolerability / toxicity in SMA KO animals,"[6]; 75 mg/kg IP, 100% DMSO as vehicle",did not appear to be toxic and was well-tolerated
same,effect on SMA KO body weight versus vehicle,"[6]; 75 mg/kg once a day, p = 0.0435, after around P6",showed an improvement in body weight
same,overall motor function (geotaxis and tube test),[7],did not improve the overall motor function
same,percent of KO mice that completed the geotaxis test,"[7]; P12, p = 0.0315",more KO animals treated with BIP-135 completed the geotaxis test
same,latency to complete the negative geotaxis test,[7]; p = 0.0683,no significant treatment effects
same,IC50,[8],219 nM
O=C1Cc2c([nH]c3ccc([N+](=O)[O-])cc23)-c2ccccc2N1 [alsterpaullone],elevation of SMN levels in vitro,[1],shown to elevate SMN levels in vitro
CHIR98014,elevation of SMN levels in vitro,[1],shown to elevate SMN levels in vitro
